Measurements from ChEMBL document CHEMBL1143109, “Discovery of novel orally active ureido NPY Y5 receptor antagonists” (Bioorg Med Chem Lett, 2008).

Assays:
[1] = Drug level in plasma of Sprague-Dawley DIO rat at 10 mg/kg/day, po after 28 days; type: ADME, organism-based; set-up: route oral
How it was run: (§1)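 DIO rats weighing 700–800 g at start, n = 12/group, food and water ad libitum. Compound admixed into low fat diet for 28 days; delivered doses (1, 3 or 10 mg/kg/day) calculated from food consumption. Body composition by DEXA scanning, expressed as percent change from day 0 baseline; average plasma levels taken at the 10 mg/kg/day dose.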

[2] = target: 5-hydroxytryptamine receptor 2A (Homo sapiens) (UniProt P28223); experiment: Inhibition of 5HT2A receptor at 10 uM
How it was run: (§2)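 Counterscreen panel of 60 receptors, enzymes and ion channels; inhibition of binding measured at 10 µM.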

[3] = target: T1, Neuropeptide Y receptor type 2 (Homo sapiens, UniProt P49146); experiment: Binding affinity to human NPY Y2 receptor
T1 sequence (P49146 whole entry): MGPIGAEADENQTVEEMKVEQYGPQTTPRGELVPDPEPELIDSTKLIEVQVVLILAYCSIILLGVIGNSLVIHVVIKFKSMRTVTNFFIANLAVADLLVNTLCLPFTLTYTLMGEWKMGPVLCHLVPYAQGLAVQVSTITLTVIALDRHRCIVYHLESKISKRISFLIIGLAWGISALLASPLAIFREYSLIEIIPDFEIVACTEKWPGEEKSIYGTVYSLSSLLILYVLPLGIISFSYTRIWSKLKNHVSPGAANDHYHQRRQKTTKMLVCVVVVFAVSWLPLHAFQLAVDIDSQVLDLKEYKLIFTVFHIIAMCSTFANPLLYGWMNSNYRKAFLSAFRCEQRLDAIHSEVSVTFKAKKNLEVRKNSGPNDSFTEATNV

[4] = target: 5-hydroxytryptamine receptor 5A (Homo sapiens) (UniProt P47898); experiment: Inhibition of 5HT5A receptor at 10 uM; how it was run: as §2
[5] = Bioavailability in Beagle dog; type: ADME, organism-based, Canis lupus familiaris; conditions: in vivo
[6] = target: 5-hydroxytryptamine receptor 2B (Homo sapiens) (UniProt P41595); experiment: Inhibition of 5HT2B receptor at 10 uM; how it was run: as §2
[7] = Ratio of drug level in brain to plasma in po dosed rat; type: ADME, organism-based; conditions: read-out: BPR
[8] = tested on: Rattus norvegicus; experiment: Reduction in body weight gain in po dosed Sprague-Dawley DIO rat after 28 days relative to control; type: functional, organism-based; how it was run: as §1
[9] = tested on: Rattus norvegicus; experiment: Decrease in adipose mass in po dosed Sprague-Dawley DIO rat after 28 days; type: functional, organism-based; how it was run: as §1
[10] = target: Sodium-dependent noradrenaline transporter (Homo sapiens) (UniProt P23975); experiment: Inhibition of norepinephrine transporter at 10 uM; how it was run: as §2
[11] = Inhibition of sodium channel at 10 uM; how it was run: as §2
[12] = Inhibition of calcium channel at 10 uM; how it was run: as §2
[13] = Half life in iv dosed rat; type: ADME, organism-based; conditions: in vivo

Sequence of 5-hydroxytryptamine receptor 2B (Homo sapiens) (P41595 whole entry): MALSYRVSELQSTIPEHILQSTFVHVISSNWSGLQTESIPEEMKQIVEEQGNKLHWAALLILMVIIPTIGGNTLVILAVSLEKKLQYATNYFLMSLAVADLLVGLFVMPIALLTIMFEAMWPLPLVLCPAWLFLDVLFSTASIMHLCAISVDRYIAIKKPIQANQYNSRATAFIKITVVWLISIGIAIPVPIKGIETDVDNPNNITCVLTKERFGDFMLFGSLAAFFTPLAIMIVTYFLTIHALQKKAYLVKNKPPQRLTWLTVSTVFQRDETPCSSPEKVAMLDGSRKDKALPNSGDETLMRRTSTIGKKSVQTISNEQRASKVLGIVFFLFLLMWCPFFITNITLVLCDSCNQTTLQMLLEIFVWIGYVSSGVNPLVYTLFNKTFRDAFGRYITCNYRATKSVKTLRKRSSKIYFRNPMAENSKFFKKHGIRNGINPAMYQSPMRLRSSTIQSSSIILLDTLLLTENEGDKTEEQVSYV
Sequence of Sodium-dependent noradrenaline transporter (Homo sapiens) (P23975 whole entry): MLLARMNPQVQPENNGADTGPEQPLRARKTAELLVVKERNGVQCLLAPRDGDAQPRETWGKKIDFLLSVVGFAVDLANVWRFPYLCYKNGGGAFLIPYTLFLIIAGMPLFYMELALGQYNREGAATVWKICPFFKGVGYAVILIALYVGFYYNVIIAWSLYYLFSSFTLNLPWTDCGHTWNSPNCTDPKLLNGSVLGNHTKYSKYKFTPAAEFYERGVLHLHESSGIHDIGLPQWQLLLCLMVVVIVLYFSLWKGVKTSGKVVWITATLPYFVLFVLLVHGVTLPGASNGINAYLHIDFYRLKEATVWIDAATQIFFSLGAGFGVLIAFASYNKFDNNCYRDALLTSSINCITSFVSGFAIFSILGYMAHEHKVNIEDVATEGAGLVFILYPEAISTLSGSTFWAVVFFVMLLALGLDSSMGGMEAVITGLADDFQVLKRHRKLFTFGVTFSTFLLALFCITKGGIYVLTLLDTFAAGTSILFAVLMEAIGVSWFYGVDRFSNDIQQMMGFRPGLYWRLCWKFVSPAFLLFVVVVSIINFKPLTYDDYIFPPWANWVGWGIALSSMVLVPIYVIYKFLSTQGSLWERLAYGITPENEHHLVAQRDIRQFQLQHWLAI
Sequence of 5-hydroxytryptamine receptor 2A (Homo sapiens) (P28223 whole entry): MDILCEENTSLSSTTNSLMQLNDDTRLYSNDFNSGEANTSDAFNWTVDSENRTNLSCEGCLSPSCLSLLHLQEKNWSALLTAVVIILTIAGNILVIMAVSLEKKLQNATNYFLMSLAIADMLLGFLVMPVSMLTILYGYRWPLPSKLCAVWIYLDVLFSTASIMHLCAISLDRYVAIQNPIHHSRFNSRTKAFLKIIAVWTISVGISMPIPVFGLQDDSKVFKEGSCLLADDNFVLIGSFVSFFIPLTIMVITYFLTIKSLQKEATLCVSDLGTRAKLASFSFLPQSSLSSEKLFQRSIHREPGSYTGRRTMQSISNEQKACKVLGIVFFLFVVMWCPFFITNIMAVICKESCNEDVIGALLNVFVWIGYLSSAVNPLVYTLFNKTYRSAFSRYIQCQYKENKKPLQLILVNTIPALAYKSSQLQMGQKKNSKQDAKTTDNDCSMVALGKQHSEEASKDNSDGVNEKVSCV
Sequence of 5-hydroxytryptamine receptor 5A (Homo sapiens) (P47898 whole entry): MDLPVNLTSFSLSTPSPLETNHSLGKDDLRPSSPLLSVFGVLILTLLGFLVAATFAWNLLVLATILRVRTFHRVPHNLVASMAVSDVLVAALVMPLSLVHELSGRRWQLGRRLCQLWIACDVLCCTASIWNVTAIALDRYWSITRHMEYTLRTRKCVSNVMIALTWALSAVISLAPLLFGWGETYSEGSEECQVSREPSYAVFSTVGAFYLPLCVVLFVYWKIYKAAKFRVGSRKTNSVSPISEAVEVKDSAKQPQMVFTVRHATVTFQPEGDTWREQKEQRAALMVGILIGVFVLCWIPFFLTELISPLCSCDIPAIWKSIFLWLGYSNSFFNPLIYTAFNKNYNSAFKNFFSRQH

concentration at 672 h [1]: 13 µM | inhibition [2]: < 10% | Ki [3]: > 10 µM | inhibition [4]: < 10% | bioavailability [5]: 94% | inhibition [6]: < 10% | Kp [7]: 0.3 | inhibition [10]: < 10% | inhibition [11]: < 25% | inhibition [12]: < 25% | half-life [13]: 1.4 h
SMILES: CC(=O)N1CCC(N(C)C(=O)N[C@H]2CC[C@H](c3cc(F)cc(F)c3)CC2)CC1
Activity [8]: Dose-dependent effect | Activity [9]: Dose-dependent effect
